Experimental data from different studies.
Lines come from different studies, so protocols differ.
Target: MAP kinase-activated protein kinase 5 (MAPKAPK5, Homo sapiens, UniProt Q8IW41)
Residues used in one study (Q8IW41 1-473): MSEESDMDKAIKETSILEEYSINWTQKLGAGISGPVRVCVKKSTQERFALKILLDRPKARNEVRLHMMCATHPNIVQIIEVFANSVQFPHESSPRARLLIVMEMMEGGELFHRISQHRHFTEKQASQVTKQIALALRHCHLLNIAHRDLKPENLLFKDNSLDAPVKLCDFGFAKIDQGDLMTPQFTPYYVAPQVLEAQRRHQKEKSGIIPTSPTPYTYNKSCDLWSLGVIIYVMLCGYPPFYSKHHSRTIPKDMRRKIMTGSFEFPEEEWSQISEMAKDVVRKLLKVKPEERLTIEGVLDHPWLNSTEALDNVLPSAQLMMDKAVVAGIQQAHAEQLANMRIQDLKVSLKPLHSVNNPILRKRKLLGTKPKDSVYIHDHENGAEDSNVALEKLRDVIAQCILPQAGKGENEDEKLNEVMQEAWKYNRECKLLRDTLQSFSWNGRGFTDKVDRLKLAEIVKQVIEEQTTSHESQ

| assay | conditions | remaining binding | SMILES |
| --- | --- | --- | --- |
| binding, competition with immobilised ligand | 0.1 µM | 76% | C[C@@H](c1ccc(-n2cnc3c(N)ncnc32)cc1)N1CCc2nn(C)c(Cc3ccccc3)c2C1=O |
| binding, competition with immobilised ligand | 1 µM | 72% | O=C(NCC1CCOCC1)c1n[nH]cc1NC(=O)c1c(F)cccc1F |
| binding | 1 µM | 99% | CN(c1nccc(-c2cnn3ncccc23)n1)C1CC1 |
| cell-free assay, competition with immobilised ligand | 1 µM | 93% | CCS(=O)(=O)c1cc2cc(C[C@](O)(CC(C)(C)c3ccc(F)cc3C(N)=O)C(F)(F)F)[nH]c2cn1 |
| binding, competition with immobilised ligand | 1 µM | 80% | O=C(c1ccc(Nc2ncc(Cl)c(-c3cc4ccccc4s3)n2)cc1)N1CCC(N2CCCC2)CC1 |
| binding | 1 µM | 69% | C[C@@H]1CCN(c2nccc(-c3cnn4ncccc34)n2)C1 |
| cell-free assay, competition with immobilised ligand | 0.1 µM | 100% | Cn1cc(Cl)c2c(Oc3c(F)cc(Nc4cc(Cl)nc(N)n4)cc3F)ccnc21 |
| binding | 1 µM | 100% | CN(CCCC(F)(F)F)c1nccc(-c2cnn3ncccc23)n1 |
| binding, competition with immobilised ligand | 1 µM | 97% | Nc1ncc2c(n1)-c1c([nH]c3ccc(C#CC4CC4)cc13)CCCC2 |
| binding | 1 µM | 77% | Cc1cnn2ncc(-c3ccnc(N(C)C)n3)c2c1 |
| binding, competition with immobilised ligand | 1 µM | 92% | C=CC(=O)N1CCC(C(=O)NCC(=O)N2CCN(c3nc(-c4cnc(N)nc4C(F)F)nc(N4CCOCC4)n3)CC2)CC1 |
| cell-free assay, competition with immobilised ligand | 1 µM | 87% | CS(=O)(=O)c1cc(C2(NC(=O)c3cncc4c3cnn4-c3ccc(F)cc3)CC2)ccn1 |
| binding, competition with immobilised ligand | 1 µM | 96% | O=C(c1ccc(Nc2nccc(-c3cc4ccccc4s3)n2)cc1)N1CCC(N2CCCC2)CC1 |
| cell-free assay, competition with immobilised ligand | 1 µM | 99% | CN(C)CC#Cc1ccc(OCCCc2sc(N3CCc4cccc(C(=O)Nc5nc6ccccc6s5)c4C3)nc2C(=O)O)c(F)c1 |
| binding, competition with immobilised ligand | 1 µM | 100% | CNC(=O)[C@@H]1CC[C@@H](n2c(-c3ccc4cnccc4c3)nc3ccc(C(=O)NCc4cccc(C(N)=O)c4)cc32)C1 |
| cell-free assay, competition with immobilised ligand | 1 µM | 100% | CN(C(=O)c1ccccc1)c1cc(N(C)c2ccc3c(c2)CCc2ccc(C(=O)NCCN4CCOCC4)cc2C3=O)ccc1F |
| binding | 1 µM | 93% | CN(C)c1nccc(-c2cnc3ncccn23)n1 |
| cell-free assay, competition with immobilised ligand | 0.1 µM | 86% | C[C@H](c1ccnc(Nc2nc3ccc(-c4cc(N(C)C)ncn4)cc3[nH]2)c1)N1CCN(C(=O)CC(F)(F)F)CC1 |
| binding, competition with immobilised ligand | 10 µM | 100% | c1cncc(-c2cccc(Nc3nccc(NC4CCCCC4)n3)c2)c1 |
